# Source: PubChem
# Only some compounds are listed: those with a hit (about 2.3% of all), similar ones and a draw of the others.
# TRPC4 block = inhibitors of mouse TRPC4 channel, primary screen, Fluo4 calcium, HEK293 TRPC4beta/mu-opioid cells. AID 2247, 2010. actives 0.39% (n = 300,000). DAMGO-evoked Fluo4 calcium flux; hits give low values. B-score at 10 µM;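 active means B-score over 3 SD under the library average, no early fluorescence shift, positive overall ratio signal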
# Target sequence (Q9QUQ5 whole entry, looked up): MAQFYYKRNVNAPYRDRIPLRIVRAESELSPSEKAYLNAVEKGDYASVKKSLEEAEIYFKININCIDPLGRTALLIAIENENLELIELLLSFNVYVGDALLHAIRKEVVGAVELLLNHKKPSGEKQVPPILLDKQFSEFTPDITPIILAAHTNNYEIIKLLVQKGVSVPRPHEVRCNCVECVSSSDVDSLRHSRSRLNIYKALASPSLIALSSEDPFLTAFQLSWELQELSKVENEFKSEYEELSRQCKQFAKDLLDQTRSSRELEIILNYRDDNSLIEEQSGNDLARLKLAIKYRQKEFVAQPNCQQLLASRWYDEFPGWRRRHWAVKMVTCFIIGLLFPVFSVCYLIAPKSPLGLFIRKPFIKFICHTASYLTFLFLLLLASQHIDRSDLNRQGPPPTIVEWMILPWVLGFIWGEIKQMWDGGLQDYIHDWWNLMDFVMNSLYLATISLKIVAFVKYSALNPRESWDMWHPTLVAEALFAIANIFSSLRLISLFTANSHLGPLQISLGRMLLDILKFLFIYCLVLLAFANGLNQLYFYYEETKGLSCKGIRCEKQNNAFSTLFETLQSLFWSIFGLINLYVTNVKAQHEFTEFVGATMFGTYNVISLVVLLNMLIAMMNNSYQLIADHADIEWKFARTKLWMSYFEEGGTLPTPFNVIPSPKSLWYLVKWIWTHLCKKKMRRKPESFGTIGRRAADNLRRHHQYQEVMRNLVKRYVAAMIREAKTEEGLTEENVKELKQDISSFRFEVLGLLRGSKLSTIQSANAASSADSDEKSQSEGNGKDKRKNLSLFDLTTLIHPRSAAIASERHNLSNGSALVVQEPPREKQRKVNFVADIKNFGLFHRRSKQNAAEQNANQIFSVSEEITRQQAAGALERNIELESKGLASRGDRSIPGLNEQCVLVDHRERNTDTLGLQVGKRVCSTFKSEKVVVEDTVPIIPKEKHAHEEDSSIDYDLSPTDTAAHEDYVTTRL
#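 Assay system: Stable TRPC4beta/mu-opioid receptor HEK293 cells | Reagent: DAMGO in two steps, submaximal then maximal | Compound dosing: Single concentration per test compound | Signal: Fluo4 Ca2+ flux fluorescence | Evaluation: Per-well B score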
# TRPC4 potent = positive allosteric modulators of TRPC4, primary screen, cell-based, mouse TRPC4beta, HEK293 mu-opioid, Fluo-4 calcium. Short transient receptor potential channel 4 (Mus musculus), Q9QUQ5. DAMGO EC20, Fluo-4 Ca2+ flux; hits give high values. B-score at 10 µM. actives 0.42% (n = 310,000). AID 2227, 2009;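 active means B-score of calcium response area above 5 SD of library B-scores, with initial fluorescence ratio within 5 SD of library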;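 further: B-score of integrated fluorescence ratio over time as area under calcium response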
# TRPC6 activator = mouse TRPC6 channel activators, primary screen, cell-based, HEK293, membrane potential dye. HEK293-TRPC6 membrane potential dye fluorescence; hits give high values. actives 0.13% (n = 310,000). B-score at 10 µM. Short transient receptor potential channel 6 (Mus musculus), Q61143;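 active means B-score of the integrated fluorescence ratio above library mean plus 3 SD, and starting fluorescence ratio within library mean plus 5 SD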;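 further: higher score means more depolarization so channel activation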
# TRPC6 inh = mouse TRPC6 channel inhibitors, primary screen, cell-based, HEK293, membrane potential dye | ACh-evoked depolarization; hits give low values | B-score at 10 µM | actives 1.1% (n = 310,000);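 active means B-score under library mean minus 3 SD, initial fluorescence not abnormally high, positive integrated signal ratio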;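 further: B-score derived from integrated fluorescence ratio over the kinetic read; more negative B-score means stronger inhibition of depolarization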
# TRPC4 agonist = activators of mouse TRPC4 channel, primary screen, Fluo4 calcium, HEK293 TRPC4beta/mu-opioid cells | actives 0.49% (n = 310,000) | B-score at 10 µM | Fluo4 calcium fluorescence; hits give high values | AID 2237, 2010;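 active means B-score above 5 SD of library B-scores, and initial fluorescence ratio not above library mean plus 5 SD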;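 further: positive B-score marks a calcium rise read as TRPC4 activation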
#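 Assay system: HEK293 stable line with TRPC4beta plus mu-opioid receptor. Times: dye 45 min RT, read 110 s. Measured by: kinetic Fluo4 calcium fluorescence. Measure: B score of integrated ratio. Controls: assay buffer as low control, maximal DAMGO as high control.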
# TRPC4 sel inh 2 = second selectivity test of TRPC6 inhibitors: effect on mouse TRPC4; shares compounds with TRPC6 inh; HEK293 TRPC4/MOR, membrane potential dye fluorescence; channel activated by saturating DAMGO dose; inhibition, % at 10 µM; actives 42% (n = 920); AID 2776;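 active means compounds whose fluorescence signal differed from control wells by over 3 SD, either direction, in both duplicate plates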
# TRPC4 spec = mouse TRPC4 modulation by TRPC6 hits, confirmation, selectivity assay for TRPC6 inhibitor project, cell-based, HEK293 TRPC4/mu-opioid, membrane potential dye; membrane potential fluorescence; activity change, negative = inhibition, % at 10 µM; shares compounds with TRPC6 inh; actives 61% (n = 920);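 active means rise or fall in signal beyond 3 SD of buffer-only wells in both replicate plates, either sign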;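 further: integrated kinetic ratio of fluorescence range over baseline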
# HEK293 MPD ctr 2-1 = nonspecific membrane potential effects, parental HEK293, confirmation, counter-screen for TRPC6 inhibitor project, cell-based, second counter screen; shares compounds with TRPC6 inh; parental HEK293 membrane potential dye fluorescence; maximal acetylcholine challenge after compound addition; signal change vs control, % at 10 µM; actives 31% (n = 920); AID 2779, 2010;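 active means membrane potential signal moving either way by over 3 SD of the maximum-effect control, in both duplicate plates, meaning non-specific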
# HEK293 MPD ctr-1 = membrane potential modulation in parental HEK293, confirmation, counter-screen for TRPC6 inhibitor project, cell-based. shares compounds with TRPC6 inh. actives 60% (n = 920). membrane potential signal change, % at 10 µM. parental HEK293 membrane potential dye fluorescence;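 active means membrane potential signal shifting up or down by more than 3 SD of buffer-only wells, on both duplicate plates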
# HEK293 MPD ctr-2 = parental HEK293 membrane potential modulation, confirmation, counter-screen for TRPC6 modulator project, cell-based | membrane potential signal change, % at 10 µM | actives 51% (n = 2,400) | shares compounds with TRPC6 inh | membrane potential dye fluorescence;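 active means membrane potential signal moves up or down beyond 5 SD from buffer-only wells, on both duplicate plates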
# HEK293 MPD ctr 2-2 = parental HEK293 nonspecific activity of TRPC6 modulators, second screen; shares compounds with TRPC6 inh; actives 14% (n = 2,400); AID 488926; membrane potential dye fluorescence; after compound, maximal acetylcholine stimulation; inhibition, % at 10 µM;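 active means membrane potential signal drops by more than 5 SD from the mean control signal, in both duplicate plates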;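 further: plate controls were acetylcholine ECmax control wells for no effect and buffer only wells for full effect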
# TRPC4/MOR mod = TRPC4 modulation by TRPC6 hit compounds, confirmation, selectivity assay for TRPC6 modulator project, cell-based, HEK293 TRPC4/mu-opioid, membrane potential dye, mouse; shares compounds with TRPC6 inh; membrane potential fluorescence; percent change from control (negative = decrease, positive = increase), % at 10 µM; actives 69% (n = 2,400);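 active means membrane potential signal moved up or down beyond 5 SD of buffer control wells, in both duplicate plates, actives on both sides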;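 further: plate controls were assay buffer wells for no effect and DAMGO maximal-effect wells for full effect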
# TRPC4 ctr inh 2 = second selectivity test of TRPC6 modulators against mouse TRPC4; shares compounds with TRPC6 inh; HEK293 TRPC4/mu-opioid, membrane potential dye fluorescence; stimulated with maximal-effect DAMGO; inhibition, % at 10 µM; actives 55% (n = 2,400); AID 488928;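 active means drop in membrane potential signal beyond 5 SD of the control wells in both duplicate plates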;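 further: TRPC4 counter screen for TRPC6 hits run under conditions tuned for TRPC6 not TRPC4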
# TRPC6 inh conf = mouse TRPC6 channel inhibitors, confirmation, HEK293 cells, membrane potential dye, duplicate; shares compounds with TRPC6 inh; ACh-evoked depolarization; inhibition, % at 10 µM; actives 43% (n = 3,300); AID 488960, 2010;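 active means fluorescence ratio falls more than 5 SD below the full-stimulation control mean, in both duplicate runs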;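 further: integrated fluorescence ratio of peak minus minimum over baseline after agonist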
# TRPC6 act confirm = mouse TRPC6 channel activators, confirmation, HEK293 cells, membrane potential dye, duplicate; AID 488961, 2010; actives 11% (n = 2,800); activation, % at 10 µM; HEK293-TRPC6 membrane potential dye fluorescence, FDSS; shares compounds with TRPC6 inh;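 active means ratio signal rise beyond 5 SD above unstimulated control wells' mean, seen in both duplicate runs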;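 further: plate controls were buffer EC0 wells for no effect and acetylcholine ECmax response for full effect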
# * = called active by the depositor; i = inactive; · = no result shown.
SMILES,TRPC4 block,TRPC4 potent,TRPC6 activator,TRPC6 inh,TRPC4 agonist,HEK293 MPD ctr-2,HEK293 MPD ctr 2-2,TRPC4/MOR mod,TRPC4 ctr inh 2,TRPC6 inh conf,TRPC6 act confirm,others
COc1cc(O)c(C(CCN2CCCC(C)C2)c2ccc3c(c2)OCO3)c(OC)c1 (centres undefined),i,i,i,i,i,·,·,·,·,·,·,
CC(C)(C)c1ccc(OC(=O)CN2C(=O)C3C4CCC(C4)C3C2=O)cc1 (centres undefined),i,i,i,-5.86*,i,i,i,i,i,i,i,
Clc1ccccc1N1CCN(Cc2c[nH]c3ccccc23)CC1,i,i,i,i,i,·,·,·,·,·,·,
CCCC(=O)N1CCN(c2ccc(NC(=O)c3cccs3)cc2)CC1,i,i,i,i,i,·,·,·,·,·,·,
O=C(c1ccccc1)N1CCN(C2CCCCC2)CC1,i,i,i,i,i,·,·,·,·,·,·,
COc1ccc(-n2c(-c3ccc(Br)cc3)nc(=S)c3c2CCCC3)cc1,i,i,i,i,i,·,·,·,·,·,·,
CCCN(CCC)CCCNc1ccc2nnc(-c3ccc(F)cc3)n2n1,i,i,i,-5.14*,94*,-190.0%*,i,-17.0%*,35.5%*,i,i,
NC(=O)c1cccc(CC(=O)c2ccccc2)c1,i,i,i,i,i,·,·,·,·,·,·,
CCOC(=O)c1c[nH]c2c3c(ccc2c1=O)CCCC3,i,i,i,i,i,·,·,·,·,·,·,
Cn1nc([N+](=O)[O-])nc1N1CCN(c2ccc(F)cc2)CC1,i,i,i,-7*,i,·,·,·,·,i,i,TRPC4 sel inh 2=i;TRPC4 spec=i;HEK293 MPD ctr 2-1=i;HEK293 MPD ctr-1=i
CCOc1cc(CN2CCC(CO)(Cc3cccc(C(F)(F)F)c3)CC2)ccc1OC,i,i,i,i,i,·,·,·,·,·,·,
COc1ccc(OC)c2sc(N(CCN(C)C)C(=O)c3cc(Cl)sc3Cl)nc12,i,i,i,-5.46*,102*,i,i,-42.5%*,80.0%*,i,i,
COc1ccc2cc3[n+](cc2c1OC)CCc1cc2c(cc1-3)OCO2,i,i,i,-5.15*,i,i,110.0%*,i,i,i,i,
Cc1c(C(=O)N2CCC(C)CC2)oc2ccc(S(=O)(=O)N3CCC4(CC3)OCCO4)cc12,i,i,i,i,i,·,·,·,·,·,·,
COc1ccc(Nc2cc(C)nc3ccccc23)cc1,-6*,i,i,-5.09*,i,-131.5%*,i,-21.0%*,48.5%*,i,i,
O=C(Nc1ccc(Cl)cc1N1CCOCC1)C1CCCO1 (centres undefined),i,i,i,i,i,·,·,·,·,·,·,
CSc1cccc(NC(=O)CC2Oc3ccccc3NC2=O)c1 (centres undefined),i,i,i,i,i,·,·,·,·,·,·,
C/C(=N\NC(=O)c1nnn(-c2nonc2N)c1CN(C)c1ccccc1)c1cccnc1,i,i,i,i,i,·,·,·,·,·,·,
CCc1c(C)c(C#N)c2nc3ccccc3n2c1NCCN(C)C,i,i,i,-9.47*,i,-85.0%*,112.5%*,-18.0%*,75.5%*,77.5%*,i,
Cc1nn2c(NCCCN(C)C)c3c(nc2c1-c1ccccc1)CCCC3,i,i,i,-6.77*,i,·,·,·,·,63.0%*,i,TRPC4 sel inh 2=72.5%*;TRPC4 spec=-19.1%*;HEK293 MPD ctr 2-1=i;HEK293 MPD ctr-1=-296.5%*
CSc1ccc(S(=O)(=O)N2CCC(C(=O)NCC3CCCO3)CC2)cc1 (centres undefined),i,i,i,i,i,·,·,·,·,·,·,
CCn1cnc2cc(NCc3ccc(Cl)cc3)ccc21,i,i,i,-5.59*,i,i,i,i,39.5%*,48.5%*,i,
CCCSc1nc2cc(C)c(C)cc2n1CC(O)CO (centres undefined),i,i,i,i,i,·,·,·,·,·,·,
O=C(c1ccccc1SCc1ccccc1)N1CCOCC1,i,i,i,i,i,·,·,·,·,·,·,
